Assay results taken from ChEMBL document CHEMBL1158555, “Structure-activity relationships of bioisosteric replacement of the carboxylic acid in novel androgen receptor pure antagonists” (Bioorg Med Chem, 2010).
Activity calls are given as the source filed them. The rule behind the calls is not given here.

Legend:
[1] = biological target: T1, Androgen receptor (Homo sapiens) (UniProt P10275); assay: Agonist activity at AR in human LNCAP cells assessed as effect on cell proliferation after 6 days; assay type: functional, cell-based
T1 sequence (whole entry): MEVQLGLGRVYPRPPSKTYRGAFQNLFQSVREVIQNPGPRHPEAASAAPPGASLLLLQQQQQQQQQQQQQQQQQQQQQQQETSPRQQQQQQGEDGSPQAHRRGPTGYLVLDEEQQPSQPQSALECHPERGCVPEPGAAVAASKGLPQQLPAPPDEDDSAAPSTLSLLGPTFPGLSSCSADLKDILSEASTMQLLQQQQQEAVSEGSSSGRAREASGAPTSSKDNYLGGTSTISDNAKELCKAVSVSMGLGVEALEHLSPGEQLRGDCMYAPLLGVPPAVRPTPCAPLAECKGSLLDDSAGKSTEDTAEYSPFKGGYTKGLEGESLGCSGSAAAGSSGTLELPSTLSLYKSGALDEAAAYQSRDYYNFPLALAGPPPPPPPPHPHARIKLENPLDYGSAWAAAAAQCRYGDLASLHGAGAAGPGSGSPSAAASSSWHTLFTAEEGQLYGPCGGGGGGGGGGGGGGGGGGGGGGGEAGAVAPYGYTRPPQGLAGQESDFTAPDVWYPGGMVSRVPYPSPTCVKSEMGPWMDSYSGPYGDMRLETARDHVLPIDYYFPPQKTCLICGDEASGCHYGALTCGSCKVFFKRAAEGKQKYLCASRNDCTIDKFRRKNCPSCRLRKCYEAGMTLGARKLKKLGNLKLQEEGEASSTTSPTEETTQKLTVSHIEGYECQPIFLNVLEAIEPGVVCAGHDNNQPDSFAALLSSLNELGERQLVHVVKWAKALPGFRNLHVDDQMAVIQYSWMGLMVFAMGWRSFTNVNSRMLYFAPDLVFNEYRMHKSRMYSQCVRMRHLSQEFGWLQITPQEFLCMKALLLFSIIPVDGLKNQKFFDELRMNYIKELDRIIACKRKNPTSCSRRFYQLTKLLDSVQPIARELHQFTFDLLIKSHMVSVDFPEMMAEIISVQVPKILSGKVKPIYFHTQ
How it was run: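 LNCaP cells were pre-starved and plated in phenol red-free RPMI 1640 with 5% DCC-FBS. After overnight attachment, test compound was added without R1881 for 6 days. Proliferation was read by MTS (CellTiter 96 AQueous One). Agonism was scored +/− from the growth dose-response curve.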

Androgen receptor = biological target: T2, Androgen receptor (Homo sapiens, UniProt P10275); assay: Displacement of [3H]mibolerone from human AR expressed in CHO-K1 cells after 2 hrs by scintillation counting; assay type: cell-based
T2 sequence (P10275 whole entry): T1 sequence (whole entry)

[2] = biological target: T1, Androgen receptor (Homo sapiens); conditions: HeLa
[3] = Metabolic stability in human liver microsomes assessed as compound remaining at […] after 15 mins by LC-MS/MS analysis; assay type: ADME, Microsome; conditions: read-out: Stability
[4] = biological target: T1, Androgen receptor (Homo sapiens); conditions: HeLa; remark: listed apart in the source
Mus musculus = species: Mus musculus; assay: Antiandrogenic activity in castrated mouse assessed as reduction in testosterone-induced wet weight gain of seminal vesicle; assay type: functional
LNCaP = assay: Antitumor activity against human LNCAP cells xenografted in po dosed SCID mouse assessed as inhibition of tumor growth administered once daily in seven cycles of 5 days on and 2 days off schedule; assay type: functional, organism-based
How it was run: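 LNCaP cells (2×10^6) were injected subcutaneously into 6-week-old male SCID mice. At tumour size 90–400 mm³, mice were randomised and dosed orally in 5% gum arabic at 10 mL/kg body weight. Dosing ran as seven cycles of 5 days on, 2 days off, with n = 6 per group.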

Compound	Activity [1]	IC50 (Androgen receptor)	EC5 [2]	remaining [3]	EC5 [4]	ED50 (Mus musculus)	inhibition (LNCaP)
CC1(C)C(=O)N(c2ccc(C#N)c(C(F)(F)F)c2)C(=S)N1CCCC(=O)O	inactive	3900 nM	> 10 µM	97%	> 10 µM	–	–
CNS(=O)(=O)CCCN1C(=S)N(c2ccc(C#N)c(C(F)(F)F)c2)C(=O)C1(C)C	inactive	170 nM	1.4 µM	–	> 10 µM	–	–
CC1(C)C(=O)N(c2ccc(C#N)c(C(F)(F)F)c2)C(=S)N1CCCc1nnn[nH]1	inactive	> 1000 nM	–	–	> 10 µM	–	–
Cc1cc(N2C(=O)C(C)(C)N(CCCS(N)(=O)=O)C2=S)ccc1C#N	inactive	> 1000 nM	> 10 µM	94%	–	–	–
CC1(C)C(=O)N(c2ccc(C#N)c(C(F)(F)F)c2)C(=S)N1CCCNC(N)=O	inactive	800 nM	0.35 µM	–	0.65 µM	–	–
COc1cc(N2C(=O)C(C)(C)N(CCCS(N)(=O)=O)C2=S)ccc1C#N	Active	1900 nM	> 10 µM	100%	–	–	–
CN(C)S(=O)(=O)CCCN1C(=S)N(c2ccc(C#N)c(C(F)(F)F)c2)C(=O)C1(C)C	Active	80 nM	–	–	0.11 µM	–	–
CC1(C)C(=O)N(c2ccc(C#N)c(C(F)(F)F)c2)C(=S)N1CCCCS(N)(=O)=O	inactive	> 1000 nM	> 10 µM	–	> 10 µM	–	–
Cc1cc(C#N)c(C(F)(F)F)cc1N1C(=O)C(C)(C)N(CCCS(N)(=O)=O)C1=S	–	> 5000 nM	> 10 µM	91%	–	–	–
CC1(C)C(=O)N(c2ccc(C#N)c(C(F)(F)F)c2)C(=S)N1CCCS(N)(=O)=O	inactive	400 nM	> 10 µM	95%	> 10 µM	–	–
CC1(C)C(=O)N(c2ccc(C#N)c(Cl)c2)C(=S)N1CCCS(N)(=O)=O	inactive	440 nM	–	100%	–	10 mg/kg	Dose-dependent effect
CC1(C)C(=O)N(c2ccc(C#N)c(C(F)(F)F)c2)C(=S)N1CCCNS(N)(=O)=O	inactive	> 1000 nM	> 10 µM	–	> 10 µM	–	–
CC1(C)C(=O)N(c2ccc(C#N)c(C(F)(F)F)c2)C(=S)N1CCS(N)(=O)=O	inactive	770 nM	7.2 µM	–	> 10 µM	–	–
CN1C(=S)N(c2ccc(C#N)c(C(F)(F)F)c2)C(=O)C1(C)C	Active	15 nM	8e-05 µM	–	< 0.001 µM	–	–
CC1(C)C(=O)N(c2ccc(C#N)cc2)C(=S)N1CCCS(N)(=O)=O	–	> 5000 nM	> 10 µM	92%	–	–	–
CC1(C)C(=O)N(c2ccc(C#N)c(C(F)(F)F)c2)C(=S)N1CCCC(N)=O	inactive	480 nM	> 10 µM	–	3.6 µM	–	–
CC1(C)C(=O)N(c2ccc(C#N)c(C(F)(F)F)c2)C(=S)N1CCCS(=O)(=O)O	Active	> 1000 nM	–	–	> 10 µM	–	–
Cc1c(N2C(=O)C(C)(C)N(CCCS(N)(=O)=O)C2=S)ccc(C#N)c1C(F)(F)F	Active	260 nM	2 µM	89%	–	–	–
